Hits are enriched below; roughly 2.6% of the tested compounds scored in any of these assays.
Platelet DG rel = inhibitors of platelet dense granule secretion, primary screen, cell-based, MLPCN, human platelets. inhibition, %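 (compounds screened at 7.5 µM in platelet-rich plasma)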. human platelet-rich plasma, SFLLRN dense granule ATP release, luminescence. hit rate 0.22% among 300,000;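 active = mean replicate score, as percent of positive control, at or above 50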
SENP8 block-1 = human SENP8 protease inhibitors, primary screen, biochemical, fluorescence, Nedd8 protein substrate, uHTS; hit rate 0.64% among 360,000; recombinant SENP8; Sentrin-specific protease 8 (Homo sapiens), Q96LD8; inhibition, % at 20 µM; AID 602440, 2012; in the data active = inhibition mostly above about 40%, no sharp cut-off; inactive = mostly below about 27%
Target sequence (Q96LD8 whole entry, looked up): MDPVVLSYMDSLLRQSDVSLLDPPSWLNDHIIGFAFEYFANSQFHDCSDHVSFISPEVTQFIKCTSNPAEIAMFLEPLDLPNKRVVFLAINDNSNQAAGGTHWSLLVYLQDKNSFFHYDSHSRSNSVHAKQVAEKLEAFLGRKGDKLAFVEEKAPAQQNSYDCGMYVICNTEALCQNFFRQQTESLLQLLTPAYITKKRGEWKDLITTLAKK
SENP8 block-2 = SENP8 protease inhibitors, primary screen, biochemical, luminescence; purified SENP8, Z-RLRGG-aminoluciferin cleavage; Sentrin-specific protease 8 (Homo sapiens), Q96LD8; hit rate 1.2% among 330,000; inhibition, % at 10 µM; AID 2540, 2010; in the data active = inhibition above about 50%
SENP1 inh = human SENP1 catalytic domain inhibitors, primary screen, biochemical, FRET, uHTS; Sentrin-specific protease 1 (Homo sapiens), Q9P0U3; AID 624204, 2012; recombinant SENP1 catalytic domain, CyPet-SUMO1-YPet FRET cleavage; hit rate 0.21% among 360,000; inhibition, % at 10 µM;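 active = inhibition at least 30% at 10 µM, raw YFP signal under a set limit, fluorescence ratio 0.5 to 1.5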;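 note: 0% = enzyme with DMSO and 100% = no enzyme wells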
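Material – human SENP1 catalytic domain · Input – SENP1 enzyme, 20 pM final · Compound dosing – single concentration of 10 µM compound, 0.5% DMSO final · Timing – enzyme reaction for 50 min at room temperature, dark · Measured by – FRET fluorescence in CFP and YFP emission channels · Control set – no-enzyme wells low, DMSO-plus-enzyme wells high control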
SENP7 inh = SENP7 protease inhibitors, primary screen, biochemical, luminescence, uHTS. Sentrin-specific protease 7 (Homo sapiens), Q9BQF6. recombinant SENP7, Z-RLRGG-aminoluciferin luminescence, 40 min. inhibition, % at 5 µM. hit rate 1.5% among 330,000. AID 434973, 2010;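 active = inhibition above about 50% at the single test dose, limit read from the data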;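 note: plate controls were DMSO with enzyme for no effect and no enzyme buffer wells for full effect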
SENP6 inh = SENP6 protease inhibitors, primary screen, biochemical, luminescence, uHTS; Sentrin-specific protease 6 (Homo sapiens), Q9GZR1; Recombinant SENP6 catalytic domain, aminoluciferin luminescence; inhibition, % at 10 µM; hit rate 1.8% among 330,000; AID 2599, 2010;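 active = inhibition above about 50% at the single tested dose, limit read from the data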;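 note: plate controls were DMSO wells with enzyme for no effect and DMSO wells lacking enzyme for full effect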
SENP8 confirm = SENP8 protease inhibitors, retest, confirmation, biochemical, luminescence, single concentration; hit rate 40% among 6,200; inhibition, % at 12.5 µM; Recombinant SENP8, Z-RLRGG-aminoluciferin luminescence, 60 min; shares compounds with SENP7 inh;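 active = mean inhibition across replicates above about 50%, limit read from the data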
SENP6 confirm = SENP6 protease inhibitors, confirmation, biochemical, luminescence, single concentration. shares compounds with SENP7 inh. recombinant SENP6, Z-RLRGG-aminoluciferin luminescence. inhibition, % at 12.5 µM. hit rate 58% among 6,200. AID 488915, 2010
SENP7 conf = SENP7 protease inhibitors, retest, confirmation, biochemical, luminescence, single concentration | shares compounds with SENP7 inh | recombinant SENP7, Z-RLRGG-aminoluciferin luminescence, 40 min | inhibition, % at 12.5 µM | hit rate 69% among 6,200 | AID 488917, 2010
Casp3 select = caspase-3 protease inhibitors, confirmation, selectivity assay for SENP inhibitor project, biochemical, single concentration; shares compounds with SENP7 inh; purified caspase-3, Z-DEVD-aminoluciferin luminescence, 60 min; inhibition, % at 12.5 µM; hit rate 60% among 6,200; AID 488918, 2010;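 active = mean inhibition above about 50%, limit read from the data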;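 note: plate controls were enzyme with DMSO for no effect and wells without caspase-3 for full effect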
Target sequence (P42574 28-227 limits assumed): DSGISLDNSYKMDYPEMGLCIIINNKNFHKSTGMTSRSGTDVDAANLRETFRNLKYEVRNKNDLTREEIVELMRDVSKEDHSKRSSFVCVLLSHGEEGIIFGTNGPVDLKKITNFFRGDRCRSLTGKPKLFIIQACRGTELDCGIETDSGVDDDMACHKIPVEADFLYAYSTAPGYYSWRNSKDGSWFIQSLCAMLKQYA
SENP luc ctr = luminescence interference (SENP counter-screen). shares compounds with SENP7 inh. hit rate 39% among 6,200. Pre-incubated SENP8/Z-RLRGG-aminoluciferin, luciferase luminescence interference. inhibition, % at 12.5 µM;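 active = mean inhibition above about 50% when retested at one dose, limit read from the data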;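 note: plate controls were DMSO wells with completed reaction for no effect and substrate without enzyme for full effect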
Starred values were filed as active, the others as inactive; i = inactive; ? = inconclusive; . = not tested or not shown.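 Rule for the calls, unless noted: active = mean inhibition above about 50% in the one-dose retest (limit read from the data); inactive = the rest.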

SMILES	Platelet DG rel	SENP8 block-1	SENP8 block-2	SENP1 inh	SENP7 inh	SENP6 inh	SENP8 confirm	SENP6 confirm	SENP7 conf	Casp3 select	SENP luc ctr
COCC(C)n1c(C)cc(C(=O)COC(=O)c2n[nH]c3ccccc23)c1C (stereo not drawn)	-6	16	21	0	30	55*	48	42	67*	47	48
Cc1ccc(O)c(NC(=O)c2noc3c2CCc2ccccc2-3)c1	13	2	16	5	66*	7	-31	-17	-5	0	-8
Cc1ccc(NC(=O)CCCc2nc3ccccc3c(=O)[nH]2)c(Cl)c1	.	-1	0	-1	3	-2	.	.	.	.	.
c1ccc(-c2nc3c(ccc4ccccc43)[nH]2)nc1	?	-374	67*	5	76*	73*	83*	79*	95*	76*	82*
O=C(Nc1ccccn1)c1cc2ccccc2cc1O	-2	3	75*	-27	52*	77*	6	33	50	38	3
COc1ccc(-c2cc(-c3cc(OC)ccc3O)[nH]n2)cc1	4	-14	26	-5	45	-2	.	.	.	.	.
CCCCN(C(=O)Cc1cccc(F)c1)c1c(N)n(CCC)c(=O)[nH]c1=O	-20	3	-8	-1	-7	-32	.	.	.	.	.
CCCCC[C@@H](C)N1C[C@@H](COCc2ccccc2)Oc2cc(N3CC[C@@H](N(C)C)C3)ccc2S1(=O)=O	.	-16	.	1	.	.	.	.	.	.	.
CCOc1ccc(C(=O)Nc2cc(C)on2)cc1	10	10	13	4	54*	47	-24	17	57*	74*	-6
C=CCNC(=S)Nc1ccc2nsnc2c1	14	-4	18	18	21	60*	11	4	10	6	3
COc1ccc(NC(=O)C(NS(=O)(=O)c2ccc3c(c2)CCCN3C(C)=O)C(C)C)c(OC)c1 (stereo not drawn)	4	29	1	1	102*	-4	-25	-10	1	-2	-5
O=C1C(Nc2cccc(O)c2)=C(N2CCCCC2)C(=O)c2ccccc21	-5	76*	63*	-57	41	81*	57*	77*	45	94*	-1
CSc1nsc2nc(=O)c(/C=C3\C=Nc4ccccc43)c(N)n12	10	-7	72*	-102	39	86*	69*	72*	92*	41	76*
O=C1c2ccccc2C(=O)N1CCSc1ccccc1	-5	20	8	4	41	60*	26	25	72*	50	48
Cc1nnc(SCCC(=O)Nc2nc(-c3ccccc3)ns2)s1	9	-4	17	-11	-5	58*	54*	50*	78*	26	30
O=C(NC(=S)Nc1cc(Cl)ccc1Cl)c1ccco1	.	4	.	1	.	.	.	.	.	.	.
Cc1ccnc2ccc(-c3nc4ccccc4o3)cc12	.	i	71*	3	83*	88*	25	20	58*	40	9
CC(=O)Nc1ccc(NC(=O)CSc2nnc(NC(=O)c3cccc(F)c3)s2)cc1	23	-73	68*	2	52*	77*	62*	70*	91*	82*	19
O=C(Nc1ccn(Cc2ccccc2F)n1)c1ccc(COc2cccc(Br)c2)cc1	-3	13	88*	0	14	97*	-24	90*	103*	56*	97*
CC(=O)c1cnc(Nc2ccccc2)s1	1	-364	1	-1	1	6	.	.	.	.	.
COc1cccc(NC(=O)/C=C/c2ccco2)c1	18	2	84*	-5	92*	58*	-12	88*	100*	93*	88*
Cc1cccc(-c2cc3nc4c(c(N5CCOCC5)n3n2)CCCC4)c1	7	-198	53*	1	5	65*	60*	51*	50	48	13
COc1cccc(NC(=O)CN(C)C(=O)C2CC(=O)N(CCc3ccc(OC)c(OC)c3)C2)c1 (stereo not drawn)	.	2	.	-3	.	.	.	.	.	.	.
COc1cc(/C=N/O)ccc1OCc1ccccc1Cl	4	8	41	0	50*	67*	43	55*	79*	33	59*
CN(CC(=O)Nc1ccc(OC(F)(F)F)cc1)C(=O)Cc1cccs1	.	-1	-14	-8	-5	5	.	.	.	.	.
SMILES	Platelet DG rel	SENP8 block-1	SENP8 block-2	SENP1 inh	SENP7 inh	SENP6 inh	SENP8 confirm	SENP6 confirm	SENP7 conf	Casp3 select	SENP luc ctr
COc1ccc(NCc2nc3ccccc3n2C)cc1	13	12	33	0	45	68*	65*	64*	85*	87*	70*
Cc1ncoc1C(=O)Nc1ccc(Oc2ccccc2)cc1	2	12	32	3	56*	62*	51*	46	78*	44	62*
COCCOc1ccc(C(F)(F)F)cc1NC(=O)COC(=O)Cc1c[nH]c2ccccc12	.	-2	-3	-2	5	-3	.	.	.	.	.
CCOC(=O)c1ccc2nc(NC(=O)c3cccs3)sc2c1	?	-446	92*	0	96*	56*	-23	50	86*	51*	14
Cc1sc(NC(=O)CN2C(=O)NC3(CCCC3)C2=O)nc1-c1ccc(F)cc1	0	7	0	2	-3	1	.	.	.	.	.
CCCCN1C2CCCC1CC(NC(=O)c1cccc(Cl)c1)C2 (stereo not drawn)	11	16	2	-1	-2	9	.	.	.	.	.
Oc1ccc(C=NNc2nc3ccccc3s2)c(O)c1	.	-196	.	-7	.	.	.	.	.	.	.
CO[C@@H]1CN(C)C(=O)c2ccc(NC(=O)c3ccccc3F)cc2OC[C@@H](C)N(CC2CCOCC2)C[C@@H]1C	.	19	.	-2	.	.	.	.	.	.	.
